Where a name gives a salt, the structure may show the parent alone. One block for each compound: values may come before it. The source made the active and inactive calls. The rule behind the calls is not given here. Non-standard residues stand in square brackets, D forms with d. Residues, ends and D or L forms follow the SMILES beside them. *: point of attachment. Pbf = Cc1c(C)c(S(=O)(=O)*)c(C)c2c1OC(C)(C)C2; Met(O2) = CS(=O)(=O)CC[C@H](N)C(=O)O; Met(O) = CS(=O)CC[C@H](N)C(=O)O; pNA = O=[N+]([O-])c1ccc(N*)cc1; Boc = CC(C)(C)OC(=O)*; NHBn = c1ccc(CN*)cc1; Tfa = O=C(C(F)(F)F)*; NHPh = c1ccc(N*)cc1
Columns and labels:
[1] = tested on: dengue virus type 2; assay: Inhibition of Dengue virus serotype 2 NS2B-NS3 protease using benzoyl-Nle-Lys-Arg-Arg-AMC as substrate assessed as remaining activity at 200 uM incubated for 3 mins followed by substrate addition by fluorescence spectrophotometric analysis relative to control
Method in brief: (§1)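 DENV2 NS2B-NS3 protease expressed from a plasmid. Enzyme preincubated with inhibitor 3 min, then Bz-Nle-Lys-Arg-Arg-AMC (33 or 66 µM) added. Remaining activity read by fluorescence, ex 356/em 438 nm. Triplicate averages. Ki from Dixon plot (1/v vs inhibitor) at the two substrate levels.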

[2] = tested on: dengue virus type 2; assay: Inhibition of Dengue virus serotype 2 NS2B-NS3 protease using benzoyl-Nle-Lys-Arg-Arg-AMC as substrate assessed as remaining activity at 20 uM incubated for 3 mins followed by substrate addition by fluorescence spectrophotometric analysis relative to control; method in brief: as §1
[3] = tested on: dengue virus type 2; assay: Inhibition of Dengue virus serotype 2 NS2B-NS3 protease using benzoyl-Nle-Lys-Arg-Arg-AMC as substrate assessed as remaining activity at 15 uM incubated for 3 mins followed by substrate addition by fluorescence spectrophotometric analysis relative to control; method in brief: as §1
[4] = tested on: dengue virus type 2; assay: Inhibition of Dengue virus serotype 2 NS2B-NS3 protease using benzoyl-Nle-Lys-Arg-Arg-AMC as substrate assessed as fluorescence changes after 0.2 to 1 min by fluorescence spectrophotometric analysis
Method in brief: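 Fluorescence interference check. Fluorescence change over time followed in three parallel runs at 37 °C in pH 9.0 Tris buffer: NS2B-NS3 with inhibitor, NS2B-NS3 with Bz-Nle-Lys-Arg-Arg-AMC, and NS2B-NS3 with substrate plus inhibitor. Read at ex 356/em 438 nm.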

[5] = Competitive inhibition of Dengue virus serotype 2 NS2B-NS3 protease using benzoyl-Nle-Lys-Arg-Arg-AMC as substrate by Dixon plot analysis; set-up: species or system dengue virus type 2; method in brief: as §1

Compound: N[C@@H](Cc1ccccc1)C(=O)N1CCC[C@H]1C(=O)Nc1ccc([N+](=O)[O-])cc1 (H-Phe-Pro-pNA)
- Activity [1]: 31%

Compound: C[S+]([O-])CC[C@H](N)C(=O)N1CCC[C@H]1C(=O)Nc1ccc([N+](=O)[O-])cc1 (stereo partly specified) (H-[Met(O)]-Pro-pNA)
- Activity [2]: 99%

Compound: Cc1c(C)c(S(=O)(=O)NC(=N)NCCC[C@H](N)C(=O)N2CCC[C@H]2C(=O)Nc2ccc([N+](=O)[O-])cc2)c(C)c2c1OC(C)(C)C2 (H-Arg(Pbf)-Pro-pNA)
- Activity [2]: 106%

Compound: CSCC[C@H](NCc1ccc([N+](=O)[O-])cc1)C(=O)N1CCC[C@H]1C(=O)Nc1ccc([N+](=O)[O-])cc1
- Activity [2]: 38%

Compound: CSCC[C@H](NC(=O)OC(C)(C)C)C(=O)N1CCC[C@H]1C(=O)Nc1ccc([N+](=O)[O-])cc1 (Boc-Met-Pro-pNA)
- Activity [3]: 45%
- inhibition [4]: Active
- Ki [5]: 10.5 µM

Compound: Cc1c(C)c(S(=O)(=O)NC(=N)NCCC[C@H](NC(=O)OC(C)(C)C)C(=O)N2CCC[C@H]2C(=O)Nc2ccc([N+](=O)[O-])cc2)c(C)c2c1OC(C)(C)C2 (Boc-Arg(Pbf)-Pro-pNA)
- Activity [2]: 90%

Compound: COc1ccc(CN[C@@H](CCSC)C(=O)N2CCC[C@H]2C(=O)Nc2ccc([N+](=O)[O-])cc2)cc1
- Activity [2]: 90%

Compound: CC(C)(C)OC(=O)N[C@@H](Cc1ccccc1)C(=O)N1CCC[C@H]1C(=O)Nc1ccc([N+](=O)[O-])cc1 (Boc-Phe-Pro-pNA)
- Activity [1]: 25%

Compound: N=C(N)NCCC[C@H](N)C(=O)N1CCC[C@H]1C(=O)Nc1ccc([N+](=O)[O-])cc1 (H-Arg-Pro-pNA)
- Activity [2]: 93%

Compound: CS(=O)(=O)CC[C@H](N)C(=O)N1CCC[C@H]1C(=O)Nc1ccc([N+](=O)[O-])cc1 (H-[Met(O2)]-Pro-pNA)
- Activity [2]: 103%

Compound: CSCC[C@H](NC(=O)C(F)(F)F)C(=O)N1CCC[C@H]1C(=O)Nc1ccc([N+](=O)[O-])cc1 (Tfa-Met-Pro-pNA)
- Activity [3]: 54%

Continued, in another order:

- Activity [1]: 36%
Compound: CSCC[C@H](N)C(=O)N1CCC[C@H]1C(=O)NCc1ccc([N+](=O)[O-])cc1

- Activity [1]: 60%
Compound: CSCC[C@H](N)C(=O)N1CCC[C@H]1C(=O)Nc1ccccc1 (H-Met-Pro-NHPh)

- Activity [3]: 58%
Compound: CSCC[C@H](N)C(=O)N1CCC[C@H]1C(=O)NCc1ccccc1 (H-Met-Pro-NHBn)

- Activity [2]: 96%
Compound: CSCC[C@H](N)C(=O)N1CCC[C@H]1C(=O)Nc1ccccc1[N+](=O)[O-]

- Activity [2]: 71%
Compound: CSCC[C@H](N)C(=O)N1CCC[C@@H]1C(=O)Nc1ccc([N+](=O)[O-])cc1

- Activity [3]: 31%
Compound: CSCC[C@H](N)C(=O)N1CCC[C@H]1C(=O)Nc1ccc([N+](=O)[O-])cc1
- Ki [5]: 4.9 µM

- Activity [2]: 37%
Compound: CSCC[C@H](N)C(=O)N1CCC[C@H]1C(=O)Nc1cccc([N+](=O)[O-])c1

Source: ChEMBL document CHEMBL3091279, “Discovery and SAR studies of methionine-proline anilides as dengue virus NS2B-NS3 protease inhibitors” (Bioorg Med Chem Lett, 2013)
